The record followed here is ChEMBL document CHEMBL6121061, “Metabolomics-Guided Discovery of Bipolarolides H-O, New Ophiobolin-Type Sesterterpenes with Antibacterial Activity from the Marine-Derived Fungus Uzbekistanica storfjordensis sp. nov” (2025).

Molecules are shown by their SMILES. Converted amounts (≈) assume the structure as drawn. The source made the active and inactive calls. The rule behind the calls is not given here.

The test system of one test is Pseudomonas aeruginosa. The experiment in a line: Antibacterial activity against Pseudomonas aeruginosa ATCC 27853 assessed as inhibition of bacterial growth at 100 uM by broth microdilution method. It counts as functional, organism-based. Put shortly:
(§1)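 Broth microdilution per EUCAST, run in duplicate, for two independent experiments. Pure compounds came from 10 mM stocks in 20% DMSO, diluted with water, and were tested at a final 100 μM for growth inhibition. Controls were gentamycin at 0.03–32 μg/mL (positive) and 0.25% DMSO with growth medium (negative).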
(Broth dilution looks for growth in wells or tubes with falling amounts of substance.)

The test system of test [1] is Streptococcus agalactiae. The test can be described thus: Antibacterial activity against Streptococcus agalactiae ATCC 12386 by broth microdilution method. It counts as functional. The method, boiled down:
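MIC was found by EUCAST broth microdilution in duplicate over 12.5–125 μM, using compounds from 10 mM stocks in 20% DMSO diluted in water. OD600 was plotted as a concentration-effect curve, and MIC was taken as the concentration giving an OD600 of 0.05. Gentamycin at 0.03–32 μg/mL served as the positive control.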

The next test has as its system Enterococcus faecalis. The test can be described thus: Antibacterial activity against Enterococcus faecalis ATCC 29122 assessed as inhibition of bacterial growth at 100 uM by broth microdilution method. It counts as functional, organism-based. Put shortly: as §1
In the next test the test system is Escherichia coli. The test can be described thus: Antibacterial activity against Escherichia coli ATCC 25922 assessed as inhibition of bacterial growth at 100 uM by broth microdilution method. It counts as functional, organism-based. The method, boiled down: as §1
For a further test, the system named is Staphylococcus aureus. The test can be described thus: Antibacterial activity against Staphylococcus aureus ATCC 25923 assessed as inhibition of bacterial growth at 100 uM by broth microdilution method. It counts as functional, organism-based. Put shortly:
as §1

The subject of test [2] is Streptococcus agalactiae. The experiment in a line: Antibacterial activity against Streptococcus agalactiae ATCC 12386 assessed as inhibition of bacterial growth at 100 uM by broth microdilution method.
Test [3] concerns Streptococcus agalactiae. The test can be described thus: Antibacterial activity against Streptococcus agalactiae ATCC 12386 assessed as inhibition of bacterial growth at 100 uM by broth microdilution method. It counts as functional, organism-based. Put shortly: as §1

As to `C/C(=C\CC[C@H](C)[C@H]1CC[C@]2(C)C[C@H]3C4=C(CC[C@@H]12)C(=O)N(CCO)[C@@H]4C[C@@]3(C)O)C(=O)O`, the result in the test on Pseudomonas aeruginosa, in the test on Streptococcus agalactiae [1], with Enterococcus faecalis, in the test with Escherichia coli and in the test with Staphylococcus aureus was inactive.

As for `CC(C)=C/C=C\[C@H](C)[C@H]1CC[C@]2(C)C[C@H]3C4=C(CC[C@@H]12)C(=O)N(CCO)[C@@H]4C[C@@]3(C)O`, the result in the test on Pseudomonas aeruginosa, in the test with Enterococcus faecalis, in the test on Escherichia coli and in the test on Staphylococcus aureus was inactive. In addition, the result with Streptococcus agalactiae [2] and in the test on Streptococcus agalactiae [3] was Active. Further, it took 66 µM (≈ 28.2 µg/mL) to inhibit growth in the test with Streptococcus agalactiae [1] (MIC).

As to `CC(CCC[C@H](C)[C@H]1CC[C@]2(C)C[C@H]3C4=C(CC[C@@H]12)C(=O)N(CCO)[C@@H]4C[C@@]3(C)O)C(=O)O` (stereo partly specified), the result in the test with Pseudomonas aeruginosa, with Streptococcus agalactiae [1], with Enterococcus faecalis, in the test with Escherichia coli and in the test with Staphylococcus aureus was inactive.

For `CNC(C)[C@@H]1CC[C@@H](N)[C@@H](O[C@H]2[C@H](O)[C@@H](O[C@H]3OC[C@](C)(O)[C@H](NC)[C@H]3O)[C@H](N)C[C@@H]2N)O1.CN[C@@H]1[C@@H](O)[C@@H](O[C@@H]2[C@@H](O)[C@H](O[C@H]3O[C@H](C(C)N)CC[C@H]3N)[C@@H](N)C[C@H]2N)OC[C@]1(C)O.CN[C@@H]1[C@@H](O)[C@@H](O[C@@H]2[C@@H](O)[C@H](O[C@H]3O[C@H](CN)CC[C@H]3N)[C@@H](N)C[C@H]2N)OC[C@]1(C)O` (stereo partly specified), 3 µM was the least that counted as inhibitory in the test on Streptococcus agalactiae [1] (MIC).

Take `CC(CCC[C@H](C)[C@H]1CC[C@]2(C)C[C@H]3C4=C(CC[C@@H]12)C(=O)N(CCO)[C@@H]4C[C@@]3(C)O)COC=O` (stereo partly specified): the result with Pseudomonas aeruginosa, in the test on Enterococcus faecalis, with Escherichia coli and in the test with Staphylococcus aureus was inactive. Also, the result with Streptococcus agalactiae [2] and in the test with Streptococcus agalactiae [3] was Active. For the same compound, the MIC (commonly the lowest concentration that inhibits growth of the organism) with Streptococcus agalactiae [1] is 86 µM (≈ 40.9 µg/mL).

Turning to `C/C(=C\CC[C@H](C)[C@H]1CC[C@]2(C)C[C@H]3C4=C(CC[C@@H]12)C(=O)N(CCO)[C@@H]4C[C@@]3(C)O)CO`, the outcome in the test on Pseudomonas aeruginosa, with Streptococcus agalactiae [1], in the test with Enterococcus faecalis, in the test with Escherichia coli and with Staphylococcus aureus was inactive.

In the case of `CC(C)=CCC[C@H](C)[C@H]1CC[C@]2(C)C[C@H]3[C@@H]4[C@H](CC[C@@H]12)C(=O)N1CCOC41C[C@@]3(C)O` (stereo partly specified), the result in the test on Pseudomonas aeruginosa, in the test with Streptococcus agalactiae [1], in the test on Enterococcus faecalis, in the test with Escherichia coli and in the test on Staphylococcus aureus was inactive.

Take `CC(CO)CCC[C@H](C)[C@H]1CC[C@]2(C)C[C@H]3C4=C(CC[C@@H]12)C(=O)N(CCO)[C@@H]4C[C@@]3(C)O` (stereo partly specified): the outcome in the test with Pseudomonas aeruginosa, with Streptococcus agalactiae [1], in the test with Enterococcus faecalis, in the test on Escherichia coli and in the test on Staphylococcus aureus was inactive.

Take `CC(C)=CCC[C@H](C)[C@H]1CC[C@]2(C)C[C@H]3C4=C(CC[C@@H]12)C(=O)N(CCO)[C@@H]4C[C@@]3(C)O`: the result in the test with Pseudomonas aeruginosa, with Enterococcus faecalis, with Escherichia coli and in the test on Staphylococcus aureus was inactive. This compound gave an MIC in the test on Streptococcus agalactiae [1] of 64 µM (≈ 27.5 µg/mL). In addition, the outcome in the test with Streptococcus agalactiae [3] was Active.
